Converted amounts (≈) assume the structure as drawn. The source made the active and inactive calls. No cut-off for these calls is given here.
Assays:
[1] = biological target: T1, NAD-dependent protein deacetylase sirtuin-1 (Homo sapiens, UniProt Q96EB6); experiment: Inhibition of recombinant human SitT1 by Fluor de Lys fluorescence assay
T1 sequence (Q96EB6 whole entry): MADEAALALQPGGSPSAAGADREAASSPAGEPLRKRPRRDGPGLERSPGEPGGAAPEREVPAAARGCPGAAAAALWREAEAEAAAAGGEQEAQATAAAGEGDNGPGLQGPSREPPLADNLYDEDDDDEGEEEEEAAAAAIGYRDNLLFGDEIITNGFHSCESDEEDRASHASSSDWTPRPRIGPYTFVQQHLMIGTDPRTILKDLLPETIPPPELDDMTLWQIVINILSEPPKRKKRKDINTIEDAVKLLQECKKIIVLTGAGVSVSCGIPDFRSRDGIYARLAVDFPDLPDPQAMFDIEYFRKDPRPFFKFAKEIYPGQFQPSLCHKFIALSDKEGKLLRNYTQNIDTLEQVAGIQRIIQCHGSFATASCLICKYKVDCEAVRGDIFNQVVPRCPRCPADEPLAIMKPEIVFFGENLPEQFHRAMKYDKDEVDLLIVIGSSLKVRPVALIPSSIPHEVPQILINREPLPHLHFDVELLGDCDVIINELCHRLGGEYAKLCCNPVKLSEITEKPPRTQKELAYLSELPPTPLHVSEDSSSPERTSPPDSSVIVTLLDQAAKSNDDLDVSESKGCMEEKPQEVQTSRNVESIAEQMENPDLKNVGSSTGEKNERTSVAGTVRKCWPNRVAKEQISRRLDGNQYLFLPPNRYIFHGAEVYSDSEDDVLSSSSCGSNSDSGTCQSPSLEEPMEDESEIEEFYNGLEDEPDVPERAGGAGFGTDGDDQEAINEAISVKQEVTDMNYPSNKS

[2] = biological target: T2, NAD-dependent protein deacetylase sirtuin-1 (Homo sapiens) (UniProt Q96EB6); experiment: Inhibition of SirT1 in human ARN8 cells assessed as p53 activation at 10 uM by beta-galactosidase reporter gene assay; type: cell-based
T2 sequence (whole entry): T1 sequence (Q96EB6 whole entry)
Procedure, shortened: (§1)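 p53-dependent transcription measured with a beta-galactosidase reporter in ARN8 cells, run in triplicate. Read-out is the ratio of signal in treated cells to DMSO-control cells, given to 2 significant figures; a positive or negative activity call is also recorded.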

[3] = biological target: T2, NAD-dependent protein deacetylase sirtuin-1 (Homo sapiens); experiment: Inhibition of recombinant human SitT1 at 60 uM by Fluor de Lys fluorescence assay
Procedure, shortened: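 Human recombinant SirT1 deacetylation measured with the Fluor de Lys fluorescence kit at a fixed 60 µM inhibitor. Tested on two separate occasions; percent inhibition reported as a mean weighted to the standard error.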

[4] = biological target: T2, NAD-dependent protein deacetylase sirtuin-1 (Homo sapiens); experiment: Inhibition of SirT1 in human ARN8 cells assessed as p53 activation at 20 uM by beta-galactosidase reporter gene assay relative to control; type: cell-based; procedure, shortened: as §1
[5] = biological target: T2, NAD-dependent protein deacetylase sirtuin-1 (Homo sapiens); experiment: Inhibition of SirT1 in human ARN8 cells assessed as p53 activation at 5 uM by beta-galactosidase reporter gene assay relative to control; type: cell-based; procedure, shortened: as §1
[6] = biological target: T2, NAD-dependent protein deacetylase sirtuin-1 (Homo sapiens); experiment: Inhibition of SirT1 in human ARN8 cells assessed as p53 activation at 10 uM by beta-galactosidase reporter gene assay relative to control; type: cell-based; procedure, shortened: as §1
[7] = biological target: T2, NAD-dependent protein deacetylase sirtuin-1 (Homo sapiens); experiment: Inhibition of SirT1 in human ARN8 cells assessed as p53 activation at 20 uM by beta-galactosidase reporter gene assay; type: cell-based; procedure, shortened: as §1
[8] = biological target: T3, NAD-dependent protein deacetylase sirtuin-2 (Homo sapiens, UniProt Q8IXJ6); experiment: Inhibition of recombinant human SitT2 by Fluor de Lys fluorescence assay
T3 sequence (Q8IXJ6 whole entry): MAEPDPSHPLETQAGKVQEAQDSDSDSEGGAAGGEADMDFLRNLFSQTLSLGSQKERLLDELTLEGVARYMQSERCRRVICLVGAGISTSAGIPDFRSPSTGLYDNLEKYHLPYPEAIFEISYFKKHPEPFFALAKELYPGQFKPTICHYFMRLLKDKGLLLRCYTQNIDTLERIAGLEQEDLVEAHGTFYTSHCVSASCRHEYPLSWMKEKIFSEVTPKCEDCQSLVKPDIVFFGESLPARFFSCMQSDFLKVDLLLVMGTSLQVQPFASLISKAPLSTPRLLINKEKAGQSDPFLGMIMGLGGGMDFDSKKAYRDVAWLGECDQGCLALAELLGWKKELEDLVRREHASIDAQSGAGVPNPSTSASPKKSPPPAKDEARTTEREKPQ

[9] = biological target: T2, NAD-dependent protein deacetylase sirtuin-1 (Homo sapiens); experiment: Inhibition of SirT1 in human ARN8 cells assessed as p53 activation at 5 uM by beta-galactosidase reporter gene assay; type: cell-based; procedure, shortened: as §1
[10] = Solubility of the compound in water by UV spectrophotometry; type: physicochemical
Procedure, shortened: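 Extinction coefficient from absorbance at 273 nm of a 7-point 2-fold dilution series in acetonitrile; DMSO used first where needed. Coefficient taken from the slope of absorbance against molar concentration. Used to find the actual concentration of a nominal 100 µM aqueous solution made from 40 mM DMSO stock.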

[11] = biological target: T2, NAD-dependent protein deacetylase sirtuin-1 (Homo sapiens); experiment: Inhibition of SirT1 assessed as increase in p53 expression in human MCF7 cells at 2 uM after 6 hrs by Western blotting; type: cell-based
Procedure, shortened: (§2)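 MCF-7 cells grown in DMEM with 10% FCS and gentamycin, seeded at 2 × 10⁵ per well on collagen-coated plates and incubated 42 h at 37 °C in 5% CO2. Compound in DMSO was added for 6 h. Lysis in LDS buffer, protein equalised by BCA, 4–12% bis-tris SDS-PAGE, PVDF blot. Total p53 detected with DO.1, PCNA as loading control, ECL detection. Scored semi-quantitatively against untreated level.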

[12] = biological target: T2, NAD-dependent protein deacetylase sirtuin-1 (Homo sapiens); experiment: Inhibition of SirT1 assessed as increase in p53 expression in human MCF7 cells at 5 uM after 6 hrs by Western blotting; type: cell-based; procedure, shortened: as §2
[13] = biological target: T2, NAD-dependent protein deacetylase sirtuin-1 (Homo sapiens); experiment: Inhibition of SirT1 assessed as increase in p53 expression in human MCF7 cells at 10 uM after 6 hrs by Western blotting; type: cell-based; procedure, shortened: as §2

Compound	IC50 [1] [µM]	inhibition [2]	inhibition [3] [%]	fold change (FC) [4]	fold change (FC) [5]	fold change (FC) [6]	inhibition [7]	IC50 [8] [µM]	inhibition [9]	solubility [10] [µg/mL]	inhibition [11]	inhibition [12]	inhibition [13]
CN(C)CCCCC(=O)Nc1ccc(NC(=S)NC(=O)c2ccc(Cl)cc2)cc1	> 90	inactive	53.4	1.01	1.1	1.2	inactive	> 90	inactive	–	–	–	–
CN(C)CCCCC(=O)Nc1ccc(NC(=S)NC(=O)c2ccc(Br)cc2)cc1	> 90	inactive	13.5	1.01	1	1.1	inactive	55	inactive	–	–	–	–
Cc1ccccc1C(=O)NC(=S)Nc1ccc(NC(=O)CCCCN(C)C)cc1	> 90	inactive	9.9	0.84	0.99	0.98	inactive	42.5	inactive	–	–	–	–
CN(C)CCCCCC(=O)Nc1ccc(NC(=S)NC(=O)c2ccc(C(C)(C)C)cc2)cc1.Cl	–	–	96.2	–	–	–	–	21.3	–	> 0.97	Active	Active	Active
CN(C)CCCCC(=O)Nc1ccc(NC(=S)NC(=O)c2cccc(Br)c2)cc1	–	inactive	70.5	1.2	1.1	1.2	–	–	inactive	–	–	–	–
CC(C)c1ccc(C(=O)NC(=S)Nc2ccc(NC(=O)CCCCN(C)C)cc2)cc1	42.7	Active	52.9	12	8.7	11.1	Active	5.71	Active	–	–	–	–
CN(C)CCCCC(=O)Nc1ccc(NC(=S)NC(=O)c2ccc(C(C)(C)C)c(Br)c2)cc1	–	inactive	93.5	1.4	1.1	1.1	Active	–	inactive	–	–	–	–
COc1cccc(C(=O)NC(=S)Nc2ccc(NC(=O)CCCCN(C)C)cc2)c1	–	inactive	25.3	1.2	1.1	1.1	inactive	–	inactive	–	–	–	–
CCCc1ccc(C(=O)NC(=S)Nc2ccc(NC(=O)CCCCN(C)C)cc2)cc1	60.2	Active	50.9	2.4	1	1.5	Active	7.85	inactive	–	–	–	–
CN(C)CCCCC(=O)Nc1ccc(NC(=S)NC(=O)c2ccc(Cl)c(Cl)c2)cc1	–	inactive	8.1	0.97	1.04	1.1	inactive	–	inactive	–	–	–	–
CCCCCc1ccc(C(=O)NC(=S)Nc2ccc(NC(=O)CCCCN(C)C)cc2)cc1	36.7	inactive	73.2	1.2	1.1	1.1	–	5.6	inactive	–	–	–	–
CN(C)CCCCC(=O)Nc1ccc(N(C)C(=S)NC(=O)c2ccc(C(C)(C)C)cc2)cc1	–	–	6.6	–	–	–	–	–	–	–	inactive	inactive	inactive
CC(=O)Nc1ccc(NC(=S)NC(=O)c2ccc(C(C)(C)C)cc2)cc1	–	–	–	–	–	–	–	–	–	0.12 (≈ 0.325 µM)	Active	Active	Active
CN(C)CCCCC(=O)Nc1ccc(NC(=S)NC(=O)c2ccccc2Cl)cc1	> 90	inactive	29.3	1.2	1.2	1.1	inactive	> 90	inactive	–	–	–	–
COc1ccc(C(=O)NC(=S)Nc2ccc(NC(=O)CCCCN(C)C)cc2)cc1	> 90	inactive	48.5	1.12	1	1.1	inactive	50.6	inactive	–	–	–	–
CN(C)CCCCC(=O)Nc1ccc(NC(=S)NC(=O)c2cccc(Cl)c2)cc1	–	inactive	29.2	1	1.1	1.1	inactive	–	inactive	–	–	–	–
Cc1ccc(C(=O)NC(=S)Nc2ccc(NC(=O)CCCCN(C)C)cc2)cc1	> 90	inactive	47.3	1.1	1.2	1.1	inactive	> 90	inactive	–	–	–	–
CN(C)CCCCC(=O)Nc1ccc(NC(=S)NC(=O)c2ccccc2)cc1	> 90	inactive	3.5	0.92	1.1	0.97	inactive	> 90	inactive	–	–	–	–
Cc1cccc(C(=O)NC(=S)Nc2ccc(NC(=O)CCCCN(C)C)cc2)c1	> 90	inactive	5.2	0.89	0.94	0.89	inactive	> 90	inactive	–	–	–	–
CN(C)CCCCC(=O)Nc1ccc(NC(=O)NC(=O)c2ccc(C(C)(C)C)cc2)cc1	21.7	Active	93.6	6.5	6.9	7.3	Active	88.4	Active	–	–	–	–
CN(C)CCCCCCCC(=O)Nc1ccc(NC(=S)NC(=O)c2ccc(C(C)(C)C)cc2)cc1.Cl	–	–	70.9	–	–	–	–	41.7	–	> 1.01	Active	Active	Active
CN(C)CCCCNC(=O)c1ccc(NC(=S)NC(=O)c2ccc(C(C)(C)C)cc2)cc1	17.9	Active	72.5	5.5	–	3.9	Active	12.4	–	–	–	–	–
